Experimental data from ChEMBL document CHEMBL4041524, “Synthesis and Characterization of a Novel γ-Aminobutyric Acid Type A (GABAA) Receptor Ligand That Combines Outstanding Metabolic Stability, Pharmacokinetics, and Anxiolytic Efficacy” (J Med Chem, 2016).

How the values were obtained:
[1] = test system: Rattus norvegicus; assay: Anxiolytic like activity in water-deprived Sprague-Dawley rat assessed as increase in water drinking time during punished period at 30 mg/kg, po administered 30 prior to testing by Vogel conflict test relative to vehicle control; assay type: functional
Outline: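 Water-deprived male Sprague-Dawley rats (n = 6–8) drank during unpunished and punished periods, with licking suppressed by mild shock in punished periods. Compounds were given 30 min before testing. Analysis was ANOVA with Dunnett's test.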

[2] = target: GABA-A receptor; alpha-3/beta-3/gamma-2 (Homo sapiens) (UniProt P18507+P28472+P34903); assay: Modulation of recombinant GABA alpha3beta3gamma2 receptor (unknown origin) expressed in Xenopus laevis oocytes assessed as change in GABA-induced EC(3 to 6) current at 100 nM by two-electrode voltage clamp assay; assay type: cell-based
Outline: (§1)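 Xenopus laevis oocytes expressing α1, α2, α3 or α5 β3γ2 GABAARs were recorded by two-electrode voltage clamp. Modulation of the GABA EC3-6 current (taken as 100%) was tested at 100 nM, 1 μM and 10 μM in the same cells. Values are mean ± SEM, n = 3–4.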

[3] = Total plasma concentration in Sprague-Dawley rat at 10 mg/kg, po measured after 60 mins by LC-MS/MS analysis; assay type: ADME, organism-based
Outline: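 Sprague-Dawley rats (n = 3 per time point) were given 10 mg/kg p.o. Total plasma concentrations were taken at 15, 30, 60 and 120 min. Brain levels of the dosed ligand and of the carboxylic acid metabolite were taken at 60 or 120 min.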

[4] = target: GABA-A receptor; alpha-2/beta-3/gamma-2 (Homo sapiens) (UniProt P18507+P28472+P47869); assay: Modulation of recombinant GABA alpha2beta3gamma2 receptor (unknown origin) expressed in Xenopus laevis oocytes assessed as change in GABA-induced EC(3 to 6) current at 1 uM by two-electrode voltage clamp assay; assay type: cell-based; outline: as §1
[5] = test system: Rattus norvegicus; assay: Toxicity in water-deprived Sprague-Dawley rat assessed as effect on water drinking time during nonpunished period up to 60 mg/kg, po administered 30 mins prior to testing; assay type: organism-based; conditions: in vivo, 0.5 h
[6] = test system: Mus musculus; assay: Toxicity in Swiss mouse assessed as change in motor coordination by measuring number of falls from the rotating rod at 30 mg/kg, ip administered 30 mins prior to testing measured for 2 mins by rotarod test relative to control; assay type: organism-based; conditions: in vivo
Outline: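 The same mice used for marble burying were placed on a rotarod at 4 r.p.m. for 2 min. No fall was scored success, one fall partial, and two falls failure.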

[7] = target: GABA-A receptor; alpha-1/beta-3/gamma-2 (Homo sapiens) (UniProt P14867+P18507+P28472); assay: Modulation of recombinant GABA alpha1beta3gamma2 receptor (unknown origin) expressed in Xenopus laevis oocytes assessed as change in GABA-induced EC(3 to 6) current by two-electrode voltage clamp assay; assay type: cell-based; outline: as §1
[8] = Clearance in femoral artery/vein cannulated Sprague-Dawley rat at 1 mg/kg, iv administered […] as single dose by LC-MS/MS analysis; assay type: ADME, organism-based; conditions: in vivo
Outline: (§2)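 Male Sprague-Dawley rats (n = 3 per time point) were dosed 1 mg/kg i.v. or 10 mg/kg i.p. Plasma concentrations were measured at set time points. Clearance, Vdss and T½ came from the i.v. arm, and AUC, Cmax and Tmax from the i.p. arm.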

[9] = AUC in femoral artery/vein cannulated Sprague-Dawley rat at 10 mg/kg, ip administered […] as single dose by LC-MS/MS analysis; assay type: ADME, organism-based; conditions: in vivo; outline: as §2
[10] = test system: Liver; assay: Metabolic stability in rat liver microsomes assessed as compound remaining at 4 uM measured after 30 mins in presence of NADPH by LC-MS/MS analysis; assay type: ADME, microsome; conditions: 0.5 h
Outline: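 Human, mouse or rat liver microsomes were incubated with compound at 4 μM final for 30 min at 37 °C (n = 1). Percent of parent remaining was quantified by LC-MS/MS.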

[11] = target: T1, GABA-A receptor; alpha-2/beta-3/gamma-2 (Homo sapiens, UniProt P18507+P28472+P47869); assay: Modulation of recombinant human GABA alpha2beta3gamma2 receptor expressed in HEK293 cells assessed as change in GABA-induced current at -80 mV holding potential preincubated for 3 mins followed by co-administration of GABA by electrophysiology method; assay type: cell-based
T1 sequence (P18507 whole entry): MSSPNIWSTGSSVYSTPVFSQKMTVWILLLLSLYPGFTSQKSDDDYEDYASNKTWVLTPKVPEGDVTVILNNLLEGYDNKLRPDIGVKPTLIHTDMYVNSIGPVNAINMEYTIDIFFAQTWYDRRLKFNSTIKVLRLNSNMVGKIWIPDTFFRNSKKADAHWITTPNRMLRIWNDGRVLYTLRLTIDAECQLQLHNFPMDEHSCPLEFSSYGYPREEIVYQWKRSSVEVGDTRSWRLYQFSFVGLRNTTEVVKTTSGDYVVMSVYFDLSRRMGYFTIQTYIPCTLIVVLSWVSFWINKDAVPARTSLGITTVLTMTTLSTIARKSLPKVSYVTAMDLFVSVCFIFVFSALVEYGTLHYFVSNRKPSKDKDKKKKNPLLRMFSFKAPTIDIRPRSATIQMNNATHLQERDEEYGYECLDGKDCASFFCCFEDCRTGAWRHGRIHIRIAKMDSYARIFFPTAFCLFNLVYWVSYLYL
T1 sequence (P28472 whole entry): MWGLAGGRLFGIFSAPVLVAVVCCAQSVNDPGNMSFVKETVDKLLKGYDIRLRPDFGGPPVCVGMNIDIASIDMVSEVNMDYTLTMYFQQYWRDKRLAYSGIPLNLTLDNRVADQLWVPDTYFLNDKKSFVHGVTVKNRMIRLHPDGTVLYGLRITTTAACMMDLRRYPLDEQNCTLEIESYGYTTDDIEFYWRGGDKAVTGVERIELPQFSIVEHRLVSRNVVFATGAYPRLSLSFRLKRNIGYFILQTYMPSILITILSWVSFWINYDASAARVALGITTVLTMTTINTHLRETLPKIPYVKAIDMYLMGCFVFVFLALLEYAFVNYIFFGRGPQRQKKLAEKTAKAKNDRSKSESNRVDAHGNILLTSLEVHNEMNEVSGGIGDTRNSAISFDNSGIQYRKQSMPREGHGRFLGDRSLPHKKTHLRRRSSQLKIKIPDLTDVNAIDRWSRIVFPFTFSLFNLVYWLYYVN
T1 sequence (P47869 whole entry): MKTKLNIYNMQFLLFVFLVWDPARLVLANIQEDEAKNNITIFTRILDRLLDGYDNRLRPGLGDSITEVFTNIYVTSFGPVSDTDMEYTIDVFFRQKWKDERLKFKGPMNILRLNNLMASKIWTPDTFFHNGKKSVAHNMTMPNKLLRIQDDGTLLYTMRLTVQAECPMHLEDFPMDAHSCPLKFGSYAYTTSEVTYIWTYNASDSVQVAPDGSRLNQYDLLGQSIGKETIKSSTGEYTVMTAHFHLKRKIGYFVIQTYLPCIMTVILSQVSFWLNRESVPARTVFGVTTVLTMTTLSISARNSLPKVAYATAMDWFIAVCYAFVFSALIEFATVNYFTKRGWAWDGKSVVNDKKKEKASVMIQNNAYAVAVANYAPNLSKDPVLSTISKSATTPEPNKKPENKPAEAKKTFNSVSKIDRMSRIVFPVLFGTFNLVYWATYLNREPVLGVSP

SMILES: C#Cc1ccc2c(c1)C(c1ccccn1)=NCc1c(-c3cnco3)ncn1-2
- Activity [1]: 220%
- Activity [2]: 109%
- concentration at 1 h [3]: 3.91 µM
- Activity [4]: 201%
- Activity [5]: Non-Toxic
- Activity [6]: Non-Toxic
- Activity [7]: Dose-dependent effect
- clearance [8]: 21.7 mL/min/kg
- AUC [9]: 16.5 µM·h
- Stability [10]: 90%
- EC50 [11]: 118 nM
